Reference: ChEMBL document CHEMBL1137524, “Synthesis and antibacterial activity of pyranmycin derivatives with N-1 and O-6 modifications” (2007)
≈ marks a conversion by molar mass, not a printed value.

What was measured:
Format in all cases: functional
Escherichia coli [1] = experiment: Antibacterial activity against aminoglycoside-resistant Escherichia coli TG1 pTZ19U-3 after 12 to 18 hrs
Procedure, shortened: (§1)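 Broth microdilution MIC. Bacteria grown in Trypticase Soy broth at 35 °C for 1–2 h, adjusted with broth to A625 0.08–0.1, then 100 µL diluted into 10 mL broth. Wells received diluted inoculum plus 2-fold serial dilutions of compound. Incubated 35 °C for 12–18 h. MIC taken as lowest concentration inhibiting growth, in µg/mL.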

Escherichia coli [2] = experiment: Antibacterial activity against aminoglycoside-resistant Escherichia coli TG1 pSF815 after 12 to 18 hrs; procedure, shortened: as §1
Escherichia coli [3] = experiment: Antibacterial activity against aminoglycoside-susceptible Escherichia coli TG1 after 12 to 18 hrs; procedure, shortened: as §1
Escherichia coli [4] = experiment: Antibacterial activity against Escherichia coli ATCC 25922 after 12 to 18 hrs; procedure, shortened: as §1
Klebsiella pneumoniae [5] = experiment: Antibacterial activity against Klebsiella pneumoniae ATCC 13883 after 12 to 18 hrs
Procedure, shortened: (§2)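 Broth microdilution in Trypticase Soy broth. Bacteria grown at 35 °C for 1–2 h, adjusted with broth to A625 0.08–0.1, then diluted 100 µL into 10 mL broth. 50 µL inoculum was combined with 50 µL of 2-fold serial compound dilutions and incubated at 35 °C for 12–18 h. MIC taken as the lowest concentration inhibiting growth.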

Klebsiella pneumoniae [6] = experiment: Antibacterial activity against Klebsiella pneumoniae ATCC 700603 after 12 to 18 hrs; procedure, shortened: as §2
Pseudomonas aeruginosa = experiment: Antibacterial activity against Pseudomonas aeruginosa ATCC 27853 after 12 to 18 hrs; procedure, shortened: as §2
Staphylococcus aureus = experiment: Antibacterial activity against methicillin-resistant Staphylococcus aureus ATCC 33591 after 12 to 18 hrs; procedure, shortened: as §1

Row | SMILES | MIC (Escherichia coli [1]) [µg/mL] | MIC (Escherichia coli [2]) [µg/mL] | MIC (Escherichia coli [3]) [µg/mL] | MIC (Escherichia coli [4]) [µg/mL] | MIC (Klebsiella pneumoniae [5]) [µg/mL] | MIC (Klebsiella pneumoniae [6]) [µg/mL] | MIC (Pseudomonas aeruginosa) [µg/mL] | MIC (Staphylococcus aureus) [µg/mL]
1 | C[C@H]1O[C@@H](O[C@@H]2[C@@H](OCCO)[C@H](NC(=O)[C@@H](O)CCN)C[C@H](N)[C@H]2O[C@H]2O[C@H](CN)[C@@H](O)[C@H](O)[C@H]2N)[C@H](O)[C@@H](O)[C@@H]1N | 16 (≈ 26.1 µM) | 8 (≈ 13.1 µM) | 2 (≈ 3.26 µM) | 16 (≈ 26.1 µM) |  |  |  | 
2 | C[C@H]1O[C@@H](O[C@@H]2[C@@H](O)[C@H](N)C[C@H](N)[C@H]2O[C@H]2O[C@H](CN)[C@@H](O)[C@H](O)[C@H]2N)[C@H](O)[C@@H](O)[C@@H]1N | ≥ 32 | 8 (≈ 17.1 µM) | 8 (≈ 17.1 µM) | 8 (≈ 17.1 µM) | 4 (≈ 8.56 µM) | 16 (≈ 34.2 µM) | 4 (≈ 8.56 µM) | ≥ 32
3 | C[C@H]1O[C@@H](O[C@@H]2[C@@H](O)[C@H](NC(=O)[C@@H](O)CCN)C[C@H](N)[C@H]2O[C@H]2O[C@H](CN)[C@@H](O)[C@H](O)[C@H]2N)[C@H](O)[C@@H](O)[C@@H]1N | 4 (≈ 7.03 µM) | 2 (≈ 3.52 µM) | 4 (≈ 7.03 µM) | 8 (≈ 14.1 µM) | 1 (≈ 1.76 µM) | 1 (≈ 1.76 µM) | 2 (≈ 3.52 µM) | ≥ 32
4 | C[C@H]1O[C@@H](O[C@@H]2[C@@H](OCCN)[C@H](NC(=O)[C@@H](O)CCN)C[C@H](N)[C@H]2O[C@H]2O[C@H](CN)[C@@H](O)[C@H](O)[C@H]2N)[C@H](O)[C@@H](O)[C@@H]1N | 1 (≈ 1.63 µM) | 2 (≈ 3.27 µM) | 8 (≈ 13.1 µM) | 8 (≈ 13.1 µM) | 4 (≈ 6.54 µM) | 2 (≈ 3.27 µM) | 0.5 (≈ 0.817 µM) | ≥ 32
5 | CCCO[C@@H]1[C@@H](O[C@@H]2O[C@H](C)[C@@H](N)[C@H](O)[C@H]2O)[C@H](O[C@H]2O[C@H](CN)[C@@H](O)[C@H](O)[C@H]2N)[C@@H](N)C[C@H]1NC(=O)[C@@H](O)CCN | ≥ 32 | ≥ 32 | 8 (≈ 13.1 µM) | ≥ 32 |  |  |  | 
6 | NCC[C@H](O)C(=O)N[C@@H]1C[C@H](N)[C@@H](O[C@H]2O[C@H](CN)[C@@H](O)[C@H](O)[C@H]2N)[C@H](O[C@@H]2O[C@H](CO)[C@H](O)[C@H]2O)[C@H]1O [BUTIROSIN A] | 0.5 (≈ 0.9 µM) | 0.5 (≈ 0.9 µM) | 1 (≈ 1.8 µM) | 4 (≈ 7.2 µM) | 1 (≈ 1.8 µM) | 1 (≈ 1.8 µM) | 1 (≈ 1.8 µM) | ≥ 32
7 | NC[C@@H]1O[C@H](O[C@H]2[C@@H](O)[C@H](O[C@@H]3[C@@H](O)[C@H](N)C[C@H](N)[C@H]3O[C@H]3O[C@H](CN)[C@@H](O)[C@H](O)[C@H]3N)O[C@@H]2CO)[C@H](N)[C@@H](O)[C@@H]1O [FRAMYCETIN] | ≥ 32 | 4 (≈ 6.51 µM) | 4 (≈ 6.51 µM) | 4 (≈ 6.51 µM) | 8 (≈ 13 µM) | 16 (≈ 26 µM) | 0.5 (≈ 0.813 µM) | ≥ 32
8 | NC[C@H]1O[C@H](O[C@H]2[C@H](O[C@@H]3O[C@H](CO)[C@@H](O)[C@H]3O)[C@@H](O)[C@H](N)C[C@@H]2N)[C@H](N)[C@@H](O)[C@@H]1O [RIBOSTAMYCIN] | ≥ 32 | 4 (≈ 8.8 µM) | 4 (≈ 8.8 µM) | 8 (≈ 17.6 µM) |  |  |  | 
